Data as given in ChEMBL document CHEMBL4184124, “Progress in antischistosomal N,N'-diaryl urea SAR” (Bioorg Med Chem Lett, 2018).
Values after ≈ are worked out from the molar mass of the structure shown. Active and inactive are the calls of the source. The rule behind the calls is not given here.

How the values were obtained:
[1] = Kinetic solubility of the compound in phosphate buffer at pH 6.5 by nephelometric method; assay type: physicochemical; conditions: read-out: Kinetic_solubility
Summary of the method: (§1)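 DMSO stocks spiked into pH 6.5 phosphate buffer or 0.01 M HCl (approx. pH 2.0); nephelometry gave a solubility concentration range.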

[2] = Kinetic solubility of the compound in 0.01M HCl at pH 2 by nephelometric method; assay type: physicochemical; conditions: read-out: Kinetic_solubility; summary of the method: as §1
[3] = Intrinsic clearance in human liver microsomes assessed per mg protein after 60 mins in presence of NADPH generating system; assay type: ADME, microsome; conditions: 1 h
[4] = Intrinsic clearance in mouse liver microsomes assessed per mg protein after 60 mins in presence of NADPH generating system; assay type: ADME, microsome; conditions: 1 h
[5] = Octanol-[…] partition coefficient, log D of the compound at pH 7.4 by RP-HPLC method
Schistosoma mansoni [6] = test: Antischistosomal activity against newly transformed stage of Schistosoma mansoni measured after 72 hrs by microscopic analysis; assay type: functional, organism-based
Summary of the method: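 Newly transformed schistosomula were first screened at 10 µM; compounds that killed them were then run as a concentration titration to derive IC50 values.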

Schistosoma mansoni [7] = test: Antischistosomal activity against adult stage of Schistosoma mansoni measured after 72 hrs by microscopic analysis; assay type: functional, organism-based
Schistosoma mansoni [8] = test: Antischistosomal activity against newly transformed stage of Schistosoma mansoni assessed as parasite death at 10 uM; assay type: functional, organism-based
Summary of the method: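 Newly transformed schistosomula exposed at 10 µM as a screen for killing; active compounds then titrated to give IC50.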

HFF = test: Cytotoxicity against HFF; assay type: cell-based; conditions: Homo sapiens
U2OS = test: Cytotoxicity against human U2OS cells; assay type: cell-based
HEK293 = test: Cytotoxicity against HEK293 cells; assay type: cell-based; conditions: Homo sapiens
[9] = Cytotoxicity against human HC04 cells; assay type: cell-based
[10] = Plasma concentration in Swiss mouse at 100 mg/kg, po administered as single dose via gavage measured up to 48 hrs by LC-MS analysis; assay type: ADME, organism-based
Summary of the method: (§2)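 Single 100 mg/kg oral dose given to non-infected male Swiss outbred mice; plasma sampled over 48 h post-dose; n=2 mice per time point, mean values. AUC taken to last measured concentration.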

[11] = Cmax in Swiss mouse at 100 mg/kg, po administered as single dose via gavage by LC-MS analysis; assay type: ADME, organism-based; design: dose 100 mg/kg, route oral; conditions: in vivo; summary of the method: as §2
[12] = AUC (0 to last) in Swiss mouse at 100 mg/kg, po administered as single dose via gavage by LC-MS analysis; assay type: ADME, organism-based; design: dose 100 mg/kg, time 0 - last, route oral; conditions: in vivo; summary of the method: as §2
Schistosoma mansoni [13] = test: Antischistosomal activity against Schistosoma mansoni cercariae infected in NMRI mouse assessed as reduction in worm burden at 100 mg/kg, po administered as single dose via gavage measured after 21 days relative to control; assay type: functional; design: scale not given: the % may be the effect or the level left
Summary of the method: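 Infected mice given a single 100 mg/kg oral dose; efficacy read as worm burden reduction (%).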

[14] = Tmax in Swiss mouse at 100 mg/kg, po administered as single dose via gavage by LC-MS analysis; assay type: ADME, organism-based; conditions: in vivo; summary of the method: as §2
[15] = Half-life in Swiss mouse at 100 mg/kg, po administered as single dose via gavage by LC-MS analysis; assay type: ADME, organism-based; conditions: in vivo; summary of the method: as §2

Structure (SMILES) | solubility kinetic [1] | solubility kinetic [2] | CLH [3] | CLH [4] | chromatographic logD [5] | IC50 (Schistosoma mansoni [6]) | IC50 (Schistosoma mansoni [7]) | Activity (Schistosoma mansoni [8]) | IC50 (HFF) | IC50 (U2OS) | IC50 (HEK293) | IC50 [9] | concentration at 48 h [10] | Cmax [11] | AUC(0-t) [12] | Activity (Schistosoma mansoni [13]) | Tmax [14] | half-life [15]
O=C(Nc1ccc(C(=O)O)cc1)Nc1ccc(F)c(C(F)(F)F)c1 | 12.5 to 25 µg/mL (≈ 36.5 to 73 µM) | < 1.6 µg/mL | < 7 µL/min/mg | < 7 µL/min/mg | 1.5 |  |  |  |  |  |  |  |  |  |  |  |  | 
NC(=O)c1ccccc1NC(=O)Nc1ccc(F)c(C(F)(F)F)c1 | 1.6 to 3.1 µg/mL (≈ 4.69 to 9.08 µM) | 1.6 to 3.1 µg/mL (≈ 4.69 to 9.08 µM) | 81 µL/min/mg | 69 µL/min/mg | 3.3 |  |  |  |  |  |  |  |  |  |  |  |  | 
Cc1cc(NC(=O)Nc2ccc(F)c(C(F)(F)F)c2)on1 | 6.3 to 12.5 µg/mL (≈ 20.8 to 41.2 µM) | 12.5 to 25 µg/mL (≈ 41.2 to 82.4 µM) | 73 µL/min/mg | 108 µL/min/mg | 3.2 |  |  |  |  |  |  |  |  |  |  |  |  | 
O=C(Nc1ccc2c(c1)OC(F)(F)O2)Nc1ccc(F)c(C(F)(F)F)c1 | < 1.6 µg/mL | < 1.6 µg/mL | < 7 µL/min/mg | < 7 µL/min/mg | 4.5 | 210 nM | 490 nM | Active | 67 µM | > 100 µM | > 100 µM | > 100 µM | > 5 µM | 27 µM | 989 µM·h | 0% |  | 
CC(=O)c1ccc(NC(=O)Nc2ccc(F)c(C(F)(F)F)c2)cc1 | < 1.6 µg/mL | < 1.6 µg/mL | 16 µL/min/mg | 14 µL/min/mg | 3.6 |  |  |  |  |  |  |  |  |  |  |  |  | 
O=C(Nc1ccncc1)Nc1ccc(F)c(C(F)(F)F)c1 | 6.3 to 12.5 µg/mL (≈ 21.1 to 41.8 µM) | 6.3 to 12.5 µg/mL (≈ 21.1 to 41.8 µM) | 12 µL/min/mg | 37 µL/min/mg | 3.2 | 5600 nM | > 10000 nM | Active |  |  |  |  |  |  |  |  |  | 
O=C(Nc1ccnc(C(F)(F)F)c1)Nc1ccc2c(c1)OC(F)(F)O2 | 3.1 to 6.3 µg/mL (≈ 8.58 to 17.4 µM) | 3.1 to 6.3 µg/mL (≈ 8.58 to 17.4 µM) | < 7 µL/min/mg | 16 µL/min/mg | 3.7 | 1300 nM | 750 nM | Active | 80 µM | > 100 µM | > 100 µM | > 100 µM | > 5 µM | 55 µM | 2270 µM·h | 2.1% |  | 
O=C(Nc1cnccn1)Nc1cnccn1 | 6.3 to 12.5 µg/mL (≈ 29.1 to 57.8 µM) | 6.3 to 12.5 µg/mL (≈ 29.1 to 57.8 µM) | 18 µL/min/mg | 157 µL/min/mg | 0.8 |  |  |  |  |  |  |  |  |  |  |  |  | 
O=C(Nc1ccc(F)c(C(F)(F)F)c1)Nc1ccccn1 | < 1.6 µg/mL | 1.6 to 3.1 µg/mL (≈ 5.35 to 10.4 µM) | 188 µL/min/mg | 705 µL/min/mg | 3.7 |  |  |  |  |  |  |  |  |  |  |  |  | 
O=C(Nc1ccc(F)c(C(F)(F)F)c1)Nc1cnccn1 | < 1.6 µg/mL | 1.6 to 3.1 µg/mL (≈ 5.33 to 10.3 µM) | 210 µL/min/mg | 160 µL/min/mg | 3 |  |  |  |  |  |  |  |  |  |  |  |  | 
O=C(Nc1cccc(C(=O)O)c1)Nc1ccc(F)c(C(F)(F)F)c1 | 12.5 to 25 µg/mL (≈ 36.5 to 73 µM) | 1.6 to 3.1 µg/mL (≈ 4.67 to 9.06 µM) | < 7 µL/min/mg | < 7 µL/min/mg | 1.6 |  |  |  |  |  |  |  |  |  |  |  |  | 
N#Cc1ccc(NC(=O)Nc2ccc(F)c(C(F)(F)F)c2)cc1 | < 1.6 µg/mL | < 1.6 µg/mL | < 7 µL/min/mg | 12 µL/min/mg | 3.8 | 1600 nM | 940 nM | Active | 60 µM | > 100 µM | > 100 µM | > 100 µM |  | 31 µM | 216 µM·h | 37% | 4 h | 162 min
O=C(Nc1ccncc1)Nc1ccncc1 | 12.5 to 25 µg/mL (≈ 58.3 to 117 µM) | > 100 µg/mL | < 7 µL/min/mg | 188 µL/min/mg | 1.3 |  |  |  |  |  |  |  |  |  |  |  |  | 
NC(=O)c1ccc(NC(=O)Nc2ccc(F)c(C(F)(F)F)c2)cc1 | 6.3 to 12.5 µg/mL (≈ 18.5 to 36.6 µM) | 6.3 to 12.5 µg/mL (≈ 18.5 to 36.6 µM) | 28 µL/min/mg | 22 µL/min/mg | 2.7 |  |  |  |  |  |  |  |  |  |  |  |  | 
O=C(Nc1ccc2c(c1)OC(F)(F)O2)Nc1ccc2c(c1)OC(F)(F)O2 | < 1.6 µg/mL | < 1.6 µg/mL | < 7 µL/min/mg | 12 µL/min/mg | 4.4 | 260 nM | 490 nM | Active | 79 µM | > 100 µM | > 100 µM | > 100 µM | > 5 µM | 25 µM | 679 µM·h | 0% |  | 780 min
N#Cc1ccc(NC(=O)Nc2ccnc(C(F)(F)F)c2)cc1 | 1.6 to 3.1 µg/mL (≈ 5.22 to 10.1 µM) | 1.6 to 3.1 µg/mL (≈ 5.22 to 10.1 µM) | < 7 µL/min/mg | < 7 µL/min/mg | 3 | 1900 nM | 3300 nM | Active | > 100 µM | > 100 µM | > 100 µM | > 100 µM |  | 20 µM | 175 µM·h | 1.6% | 2 h | 138 min
O=C(Nc1cccnc1)Nc1ccc(F)c(C(F)(F)F)c1 | 12.5 to 25 µg/mL (≈ 41.8 to 83.5 µM) | 50 to 100 µg/mL (≈ 167 to 334 µM) | 13 µL/min/mg | 154 µL/min/mg | 3 |  |  |  |  |  |  |  |  |  |  |  |  | 
